# Out of some 2,500 compounds screened, about 460 (18%) were called active. These entries were drawn from the full list. Values without a mark were called inactive.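 Rule for the calls: active = mean activation above a cutoff of low control average plus 3 SD from the earlier screen (cut at about 12% in these data); inactive = the rest.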
# Test: compound fluorescence interference without thin filaments, confirmation, artefact control for cardiac RTF calcium sensitizer project, biochemical (AID 504382)
# Settings: IANBD fluorescence interference counterscreen, buffer, EC20 Ca2+; at 7.2 µM; hits give high values; scaled: EC20 calcium 0, EC100 calcium 100
# Method in brief: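 timing = compound incubation 15 min at 25 °C before fluorescence reading | technique = fluorescence at 480 nm excitation, 540 nm emission | evaluation = interference relative to controls | replication = triplicate wells per compound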
row,Structure (SMILES),fluorescence artifact activation
1,C(=N\Nc1nnnn1-c1ccccc1)/c1ccncc1,0.02%
2,O=C1/C(=C\c2c(NCCOCCO)nc3ccccn3c2=O)SC(=S)N1Cc1ccco1,31.6% (active)
3,OCCc1c[nH]c2ccccc12,0.07%
4,Cc1ccc(CNC(=O)c2cccc3c2C(=O)c2ccc(N4CCCCC4)cc2S3(=O)=O)cc1,-0.01%
5,Fc1ccc(-c2nnc(-c3ccc(Cl)cc3Cl)o2)cc1,12.9% (active)
6,O=C(C1=NN(c2ccccc2)C2C(=O)N(c3ccccc3Cl)C(=O)C12)c1ccccc1 (stereo unspecified),1.06%
7,COc1ccc(CCNc2cc(C)[nH]c(=O)c2)cc1OC,0.6%
8,CN(C)C(CNC(=O)CSc1nc2ccccc2c(=O)n1Cc1ccco1)c1ccccc1 (stereo unspecified),-0.06%
9,Cc1cc(C)nc(SCCCNCc2ccc(Br)cc2)n1,-0.01%
10,COc1ccc(C2c3ccc(O)cc3Oc3ncn(CCN4CCOCC4)c(=N)c32)cc1OC (stereo unspecified),5.12%
11,COCc1cc(=O)[nH]c2cc(NC(=O)C(C)(C)CCl)c(C)cc12,-0.05%
12,Nc1c(C(=O)Nc2ccc(S(=O)(=O)N3CCCC3)cc2)sc2nc3ccc(OC(F)(F)F)cc3cc12,0.16%
13,CCOc1cccc2c1OC1(C)CC2NC(=O)N1c1cccc(C(=O)NCc2ccccn2)c1 (stereo unspecified),0.6%
14,N=c1oc2c3c4c(cc2cc1C(=O)Nc1ccccc1)CCCN4CCC3,4.85%
15,Cc1cccc(N=Cc2[nH]c3ccc(Br)c(Cl)c3c2O)c1,0.01%
16,Cc1[nH]c(C)c(S(=O)(=O)N2c3ccccc3CC2C)c1C(=O)N1CCCCC1 (stereo unspecified),43.6% (active)
17,CN1C2CCC1/C(=C/c1cccn1C)C(=O)/C2=C\c1cccn1C,0.09%
18,COc1ccccc1NS(=O)(=O)c1cc([N+](=O)[O-])ccc1N/N=C/c1c(C)[nH]c2ccccc12,4.83%
19,CCOC(=O)Cc1csc(NC(=O)c2sc3nc4cc(C)ccc4cc3c2N)n1,19% (active)
20,O=C(CCc1ccc(S(=O)(=O)NCCc2ccccc2)cc1)N1CCN(Cc2ccc3c(c2)OCO3)CC1,-0.04%
21,c1ccc2c(c1)CCCN2Cc1nnc2n1CCCCC2,37% (active)
22,COCCN1C(=O)/C(=C/c2ccc(N3CCCC3)cc2C)SC1=S,0.17%
23,COc1cccc(/C(O)=C/c2nc3ccc(C(=O)NCCc4ccc(Cl)cc4)cc3[nH]c2=O)c1,0.43%

row,Structure (SMILES),fluorescence artifact activation
1,O=S(=O)(c1ccc(F)cc1)N1CCN(CCOc2ccccc2)CC1,361% (active)
2,Cn1c(/C(C#N)=C/c2ccc(-c3ccc(S(N)(=O)=O)cc3)o2)nc2ccccc21,0.08%
3,CCOc1nc(OCC)c2[nH]c(C(=O)O)c(Br)c2n1,0.34%
4,NC(=O)NC(Cc1ccccc1)C(=O)NCC1(N2CCCCC2)CCCCC1 (stereo unspecified),7.54%
5,COc1ccc(-c2cc(C(F)(F)F)nc(S(=O)(=O)CCCC(=O)Nc3cc(C)on3)n2)cc1OC,3.3%
6,CCN(CC)C(=O)c1ccc(/C=C/c2c[nH]c3ccccc23)[n+](C)c1,0.26%
7,S=C1NC2=C(CCCC2=C2SCCCS2)C(c2ccccc2)N1 (stereo unspecified),0.29%
8,Cn1nccc1NC(=O)Nc1cccc(Cl)c1Cl,13.5% (active)
9,Cc1cc2nc3c(=O)[nH]c(=S)[nH]c3nc2cc1NC(=O)C(F)(F)F,5.96%
10,O=C(Nc1ccccc1OC(=O)c1ccccc1)c1ccccc1,45% (active)
11,N#C/C(=C/c1ccc(N2CCOCC2)o1)C(=O)Nc1ccccc1,0.03%
12,Cc1cc(C(=O)NNC(=S)Nc2ccccc2C)cs1,1.65%
13,CCOc1ccc(NC(=O)/C(C#N)=C\c2ccc(N3CCCC3)c(C)c2)cc1,0.15%
14,O=C(CCC1CCCN(C(=O)c2ccncc2)C1)NCc1ccc(F)c(F)c1 (stereo unspecified),0.02%
15,Cc1ccc(-c2ccc(OC(=O)c3ccc(=O)[nH]c3)c(C)c2)cc1,4.65%
16,CCOC(=O)c1ccc(-c2c(-c3ccc4c(c3)OCO4)noc2C)cc1F,0.96%
17,Fc1ccc(C2=CC(c3ccco3)n3ncnc3N2)cc1 (stereo unspecified),3.08%
18,CCCCNc1ccc2c3c(cccc13)C(=O)N(CCCC)C2=O,-0.02%
19,COc1ccc(N=Cc2c(O)c3ccccc3n2C(C)=O)cc1,1.91%
20,COc1ccc(C(=O)Nc2ccccc2-c2ccccc2)cc1Cl,0.15%
21,CCOC(=O)C1=C(COC(=O)c2ccc3ccccc3c2O)NC(=O)NC1C (stereo unspecified),0.49%
22,COCCNC(=O)c1c(CS(=O)(=O)c2ccccc2)noc1C(=O)NCc1ccccc1,-0.04%
23,CCN1CCN(Cc2c(O)ccc3c2O/C(=C\C=C\c2ccccc2)C3=O)CC1,20.6% (active)

# — PubChem BioAssay AID504382 (The Scripps Research Institute Molecular Screening Center, 2011)
